An excerpt weighted towards active compounds, which were near 1.1% of everything screened.
T cell modulator – modulates CD8 T cell binding to vesicles; 2C CD8+ T cell-vesicle binding, flow cytometry; stronger effect = lower value; response (vesicle binding), % at 7 µM; hit rate 0.068% among 330,000;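 active = response, share of CD8 T cells binding vesicles, and their 90th percentile fluorescence all below set limits, cut at about 80% in these data, passing the limit was not always enough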;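 note: values below 100% mean blocked vesicle binding to the CD8+ T cells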
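Assay system: 2C TCR transgenic mouse naive CD8+ T cells, MACS-purified | Read-out: CD8+ gate FL2 mean fluorescence as % of same-row positive control | Signal: High-throughput flow cytometry with anti-B7-1 and anti-CD8 staining | Timing: Binding step 1.5 h, 37 °C, antibody labelling 20 min, ice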
aDG glyco up – increases alpha dystroglycan glycosylation. Pro5-aDG cells, alpha-DG glycosylation AlphaScreen (IIH6); 0% Pro5, 100% B10-LARGE cell signal. hit rate 0.22% among 360,000. activation, % at 10 µM;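 active = activation of at least 8% versus controls, or a plate z-score of at least 8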;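 note: Pro5 are CHO cells carrying HIG-tagged alpha-DG that lacks glycosylation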
procasp7 counter – counter-screen for procaspase-3 activators: activators of human procaspase-7 | P55210 | recombinant procaspase-7, Ac-DEVD-pNA absorbance 405 nm; D23A/D198A/D206A triple mutant, cannot self-cleave; scale: DMSO 0, 5 µM enzyme 100 | activation, % at 8.5 µM | hit rate 0.093% among 330,000;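 active = percent activation above the screen-wide mean plus 3 SD, cut at about 25% in these data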
Target sequence (P55210 whole entry D23A/D198A/D206A): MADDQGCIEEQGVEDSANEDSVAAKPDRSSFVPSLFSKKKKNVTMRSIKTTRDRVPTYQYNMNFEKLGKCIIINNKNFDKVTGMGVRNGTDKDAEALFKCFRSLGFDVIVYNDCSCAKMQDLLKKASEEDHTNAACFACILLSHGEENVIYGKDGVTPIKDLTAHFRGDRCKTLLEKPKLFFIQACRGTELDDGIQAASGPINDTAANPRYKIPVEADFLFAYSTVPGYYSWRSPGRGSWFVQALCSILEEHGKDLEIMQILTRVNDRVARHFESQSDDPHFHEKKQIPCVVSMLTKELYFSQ
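Assay system – Uncleavable procaspase-7 mutant enzyme · Quantity – 2 µM procaspase-7 mutant as dispensed · Times – 1 h preincubation, 2 h reaction · Dosing – single nominal 8.5 µM compound dose, 0.8% DMSO final · Buffer or medium – Zinc-free 50 mM HEPES buffer, pH 7.4, with NaCl and Triton X-100 · Detection – Epi-absorbance of released pNA at 405 nm, two timepoints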
CaV13 ICDI inh – Primary screen for inhibitors of IQ motif and Ca2+-dependent inactivation inhibitor domain binding in CACNA1D, Förster resonance energy transfer in living cells, …. hit rate 0.098% among 340,000. HEK cells, CFP/YFP FRET ICDI-IQ, plate reader, 10 min; percent FRET-ratio fall versus neutral wells. inhibition, % at 12.3 µM. AID 743397;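 active = mean replicate inhibition of at least 30% and at least 1% of replicates passing that level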;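 note: 0% = median of the neutral control wells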
proCasp3 act – procaspase-3 (human) activation; activation, % at 8.5 µM; hit rate 0.11% among 330,000; recombinant procaspase-3 D3A, Ac-DEVD-pNA absorbance 405 nm; P42574;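 active = activation above the mean of all tested compounds plus 3 SD, cut at about 21% in these data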;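 note: 0% = DMSO alone and 100% = DMSO wells spiked with extra 5 µM PC-3 D3A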
Target sequence (P42574 whole entry D9A/D28A/D175A): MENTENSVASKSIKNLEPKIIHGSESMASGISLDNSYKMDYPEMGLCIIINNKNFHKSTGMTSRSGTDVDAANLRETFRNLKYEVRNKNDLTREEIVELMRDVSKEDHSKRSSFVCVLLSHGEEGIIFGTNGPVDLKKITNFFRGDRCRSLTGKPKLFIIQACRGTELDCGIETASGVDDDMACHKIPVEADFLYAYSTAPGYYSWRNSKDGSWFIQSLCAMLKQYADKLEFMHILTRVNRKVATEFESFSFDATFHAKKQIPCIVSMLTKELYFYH
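assay system = Procaspase-3 D3A mutant | signal = absorbance at 405 nm, 0 and 120 min | times = 1 h preincubation plus 2 h reaction at 25 °C | repeats = single replicate | read-out = % activation between DMSO and enzyme-spiked controls | medium = Zinc-free HEPES saline buffer with Triton X-100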
GRK2 inh – human GRK2 inhibition via aptamer displacement; AID 488847; bead flow cytometry, FAM-aptamer displacement from GRK2; inhibition of aptamer binding, % at 10 µM; P25098; hit rate 0.59% among 330,000;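 active = inhibition of aptamer binding above 40%, roughly 3 SD of noise, on plates passing a quality check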;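 note: median bead fluorescence of bound FAM aptamer so fluorescent compounds give negative values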
GRK2 CP1 – human GRK2 inhibition confirmation, cherry pick 1. bead-bound GRK2, FAM-aptamer displacement, flow cytometry. hit rate 4% among 2,000. aptamer displacement, % at 10 µM. shares compounds with GRK2 inh;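 active = aptamer displacement above 40%, near three times the noise of non-fluorescent compounds, on plates passing quality checks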;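 note: negative values mostly reflect intrinsic compound fluorescence rather than true enhancement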
Aptamer quench 1 – fluorescent aptamer quenching in GRK2 counter-screen dose response | shares compounds with GRK2 inh | Fluorescent RNA aptamer beads, flow cytometry; stronger effect = higher value | fluorescence change (kMESF span), kMESF (concentration not given with the values) | 110 tested, under 10 active | AID 504521;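 active = compounds whose bead fluorescence drops by more than 37 kMESF across the dose range, marking them as dye quenchers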
FAM quench CP1 – aptamer fluorescence quenching in GRK2 counter-screen; shares compounds with GRK2 inh; Carboxyfluorescein RNA aptamer on beads, flow cytometry quenching; stronger effect = lower value; fluorescence response (% of DMSO), % at 10 µM; 2,000 tested, under 10 active;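 active = compounds that quench the bead-bound fluorescent RNA probe, cutting fluorescence to under half of the solvent control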;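 note: counterscreen run without GRK2 so only probe quenching by compound is measured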
GRK2 CP2 – human GRK2 inhibition confirmation, cherry pick 2; shares compounds with GRK2 inh; bead-bound GRK2, FAM-aptamer displacement, flow cytometry; inhibition of aptamer binding, % at 10 µM; 360 tested, under 10 active;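 active = inhibition of aptamer binding above 40%, about triple the noise seen with nonglowing compounds, on plates passing quality control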;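 note: negative values mostly come from compounds that fluoresce themselves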
FAM quench CP2 – aptamer fluorescence quenching in GRK2 counter-screen; 360 tested, under 10 active; shares compounds with GRK2 inh; fluorescence response vs DMSO, % at 10 µM; carboxyfluorescein RNA aptamer beads, flow cytometry quenching; stronger effect = lower value; AID 588494;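 active = response vs DMSO under 50%, meaning signal dropped by over half, treated as fluorescence quencher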;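 note: labelled aptamer on streptavidin beads without GRK2 as a quench counter-screen; 100% = bead fluorescence of DMSO wells and lower means quenching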
FAM quench DR – counter-screen for GRK2 aptamer binding inhibitors: aptamer fluorescence quenching. Bead-bound FAM RNA aptamer fluorescence quenching, flow cytometry; stronger effect = lower value. fluorescence ratio to DMSO, % at 11.1 µM. shares compounds with GRK2 inh. AID 588496. 35 tested, under 10 active;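 active = compounds that dim the fluorescent label, raw bead signal shifting by over 33 units between lowest and highest dose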
The depositor's hits bear a star; . = no result shown.

SMILES	T cell modulator	aDG glyco up	procasp7 counter	CaV13 ICDI inh	proCasp3 act	GRK2 inh	GRK2 CP1	FAM quench CP1	others
Cc1ccc2[nH]c(-c3ccccc3)c(CN(C)C)c(=O)c2c1	264	0	-5	-4	0	29	-5	98
Cc1cc(C)n2nc(C(=O)N3CCCC(Nc4ccc(F)c(F)c4)C3)cc2n1 (stereo not drawn)	339	0	4	-10	1	85*	.	.	GRK2 CP2=9;FAM quench CP2=102
ClCc1nc2ccccc2n1Cc1ccccc1	304	0	-7	-30	2	0	.	.
COc1ccc(C(=O)Nc2ccccc2N2CCN(C(=O)c3ccccc3)CC2)cc1Br	206	0	5	-6	3	0	.	.
Cc1oc(-c2cccc(Cl)c2)nc1CN1CCCC(C(=O)NCc2ccco2)C1 (stereo not drawn)	841	0	7	-4	7	0	1	101
CCn1c(N2CCN(C(=S)NCC(C)C)CC2)nc2ccccc21	418	0	-9	-8	0	4	.	.
COc1cc(C(=O)N2CCN(C(=O)c3ccco3)CC2)c([N+](=O)[O-])cc1OC	263	0	7	-2	-1	0	.	.
CN(C)CCn1cnc2c1c(=O)[nH]c(=O)n2Cc1ccccc1	342	0	6	-4	-3	3	.	.
Cc1onc(COc2ccccc2O)c1Br	187	0	8	-13	7	0	.	.
O=C(O)CCNc1ccc(NCCC(=O)O)c2c1C(=O)c1ccccc1C2=O	232	0	-3	-5	-2	42*	31	90
COCCN1C(=O)[C@H]2C[C@@]13O[C@H](c1ccccn1)N=C3CC1c3ccccc3C[C@@]12C (stereo partly drawn)	.	.	.	-5	.	.	.	.
COc1cc(C(=O)Nc2c(C(=O)O)[nH]c3ccc(C)cc23)cc(OC)c1OC	182	0	.	-19	.	88*	3	98
CCOC(=O)c1cc(CC)sc1NC(=O)COC(=O)c1ccccn1	171	0	-1	-6	9	0	.	.
O=C(CSc1nc2ccccc2c(=O)n1-c1ccccc1)NC(=O)CN1CCCC1=O	253	1	2	-4	-2	70*	50*	103	Aptamer quench 1=12;GRK2 CP2=28;FAM quench CP2=100;FAM quench DR=96
COc1ccc(-c2nnn3c2C2c4cc(-c5cccc(F)c5)ccc4CCN2C(=O)C3)cc1 (stereo not drawn)	.	.	.	-5	.	.	.	.
CC(=O)c1c(C)[nH]c(C(=O)OCc2ccccc2)c1C	460	2	-9	-4	1	0	.	.
COc1ccc(NC(=O)c2cc(-c3ccc(C)cc3)on2)cc1OC	174	0	12	7	0	0	.	.
COc1ccc(OCC(=O)Nc2ccc(N3CCN(C(=O)c4ccccc4)CC3)c(Cl)c2)cc1	327	2	-9	.	3	0	.	.
CC(C(=O)N1CCOCC1)N1C(=O)c2ccccc2C1=O (stereo not drawn)	261	0	-17	.	6	1	.	.
O=[N+]([O-])c1ccc2nc(SCc3cn4cccnc4n3)[nH]c2c1	288	0	-7	-3	-4	89*	-1	99
COc1cc(/C=N/Nc2ccc(C(=O)O)cc2)cc(OC)c1OC	684	0	8	-4	-6	1	.	.
CC(C)c1c(O)nc(SCc2ccc(F)cc2)[nH]c1=O	646	0	2	-3	-6	60*	12	131
COc1ccccc1NC(=O)NC1(C(=O)N2CCOCC2)CCCCC1	79	0	-3	-7	6	0	.	.
CCC1Sc2ccccc2N(CC(=O)NCCC(C)C)C1=O (stereo not drawn)	523	0	-4	-7	-6	34	-2	104
COc1ccccc1CCn1cnc(-c2ccc(F)cc2)c1C(C)C	.	.	.	-9	.	.	.	.
SMILES	T cell modulator	aDG glyco up	procasp7 counter	CaV13 ICDI inh	proCasp3 act	GRK2 inh	GRK2 CP1	FAM quench CP1	others
C[C@@H](NS(=O)(=O)c1c(F)cccc1F)c1ccccc1	.	.	.	-5	.	.	.	.
O=[N+]([O-])c1cccc(-c2nc3ccccc3s/c2=N/O)c1	300	0	-9	-13	-10	1	.	.
O=C1NC(c2ccccc2)(c2ccccc2)C(=O)N1CNc1ccccn1	.	.	.	-9	.	.	.	.
COC(=O)[C@]12C[C@H](CC(=O)NCc3ccc(OC)c(OC)c3)C(=O)N(CCc3ccc(OC)c(OC)c3)C1=C[C@H](C(C)(C)C)O[C@@H]2C	.	.	.	-4	.	.	.	.
COc1cccc(-c2nc(N3CCC(C)CC3)c3ccccc3n2)c1O	226	-1	8	-3	0	91*	3	100
COc1ccc(NC(=S)NCc2ccc3c(c2)cc(C)n3C)cc1	385	0	8	-7	3	1	.	.
Cc1cccc(-n2ncc3c(NCc4cccnc4)ncnc32)c1	189	0	-4	-7	3	1	.	.

Source: PubChem BioAssay
